sdo1 growth = sdo1-depleted yeast growth rescue | S. cerevisiae sdo1-depleted JHY4D growth rescue, OD600 30 h; active compounds read high; pdr5 snq2 efflux-pump mutant strain | z-score at 10 µM | actives 0.21% (n = 140,000) | AID 817;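 active = z-score above 3 at both the 24 hr and the 30 hr optical density reads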
Autophagy mod = autophagy modulation, high-content screen; actives 0.98% (n = 190,000); calls only at 10 µM (by protocol); MEF GFP-LC3 puncta imaging; test concentration mostly 10 µM;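 active = percentage of spot-positive cells more than 3 SD above its plate mean, without a fluorescence outlier flag or 80% toxicity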
HCT116 bCat-KO = beta-catenin-lacking colon tumor cell growth suppression; viability, % at 10 µM; HCT116 beta-catenin knockout viability, CellTiter-Glo, 60 h; active compounds read low; actives 1.5% (n = 140,000);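 active = viability at or under a set limit, the compound median less 4 SD, cut at about 6% in these data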
PTEN del growth = suppresses growth of cells with PTEN deletion; HCT116 PTEN-null viability, CellTiter-Glo, 60 h; active compounds read low; viability, % at 10 µM; actives 1.2% (n = 140,000); AID 827;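 active = viability at or below a set limit, 4 SD under the median of all tested compounds, cut at about 3.7% in these data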;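 note: PTEN knockout HCT116 line with beta catenin targeted HCT116 as companion control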
Dynein transport = dynein cargo transport inhibition. AID 1381. actives 0.47% (n = 220,000). z-score, hits read low. 3617.4 mouse cells, GR-EGFP nuclear translocation imaging; test concentration mostly 20 µM; stimulated with dexamethasone, 1 µM; active compounds read low;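 active = plate z-score of nuclear minus cytoplasmic receptor signal below a set negative limit, without overly bright fluorescence or cell loss, cut at about -3.5 in these data, passing the limit was not always enough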;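 note: z-score of nuclear minus cytoplasmic ring GR-EGFP intensity difference per well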
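Medium: Induction medium lacking tetracycline, stripped serum | Probe or stimulus: 1.0 µM final dexamethasone stimulus | Schedule: 48 h induction, then 1 h compound, then 30 min agonist, 37 °C | Signal: Automated 10x imaging of fixed Hoechst-stained cells | Evaluation: Per-cell GR-EGFP intensity, nucleus versus surrounding cytoplasmic ring, well-averaged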
A number is an active result; – = inactive; · = no result given; + = active, no number. Sampled rows, rich in hits. Any-hit rate of the full collection: about 2.2%.

SMILES | sdo1 growth | Autophagy mod | HCT116 bCat-KO | PTEN del growth | Dynein transport
COc1ccc(-n2c(CNc3ccc(C)cc3)nnc2SCC(=O)Nc2nc(-c3ccccc3)cs2)cc1 | – | – | 0.8 | 0.4 | –
CCOC(=O)c1ccc(NC(=O)CN2C(=O)C(=O)N(CC(C)C)C2=O)cc1 | – | – | – | – | –
O=C1CCCN=C(Nc2ccc(F)c(Cl)c2)S1 | · | · | · | · | –
CCN(CC)CCCn1c(=S)[nH]c2ncccc2c1=O | – | – | – | – | –
Cc1cc(C)c2nc(SCC(=O)N3CC(=O)Nc4ccccc43)c(C#N)cc2c1 | – | + | – | – | –
Cc1nnc(NC(=O)c2oc3cc(C)c(C)cc3c2C)s1 | – | + | – | – | –
O=[N+]([O-])/C=C/c1c(OCc2ccccc2)ccc2ccccc12 | – | – | 1.9 | 2.5 | –
Cc1cccnc1Nc1nc(-c2ccccn2)cs1 | – | – | 0.7 | 0.8 | –
COc1cccc(C2C3=C(CC(C)(C)CC3=O)OC(N)=C2[N+](=O)[O-])c1 (centres undefined) | – | – | – | – | –
N=c1c2c(n(Cc3ccc([N+](=O)[O-])cc3)c3c1CCC3)CCCC2 | · | + | · | · | –
O=C(NCc1cccnc1)c1ccc(Cl)c(S(=O)(=O)Nc2ccccc2C(=O)NCc2cccnc2)c1 | · | – | · | · | –
Clc1cccc(-c2nnc(-c3ccccc3)o2)c1 | – | – | 2.4 | – | –
Cc1ccccc1-n1nc(C(=O)c2cccs2)cc(-c2nc3ccccc3[nH]2)c1=N | – | + | – | – | –
Cc1ccc(S(=O)(=O)Nc2ccc(NC(=O)Nc3cccc(C(F)(F)F)c3)cc2)cc1 | – | – | 1.2 | 1.6 | –
CC(C)c1cc(CNC(=O)CC2C(=O)NCCN2CC2CCCCC2)on1 (centres undefined) | · | – | · | · | –
N#CC1=C(N)N2C(=C(C#N)C1c1cccc(Br)c1)Nc1ccccc12 (centres undefined) | – | – | 3.2 | 2.0 | –
Cc1nn(Cc2c(F)c(F)c(F)c(F)c2F)c(C)c1NC(=O)c1nn(C)cc1[N+](=O)[O-] | – | – | – | – | –
Cc1oc2c(c(=O)c1C)C(=O)CC(c1ccccc1)C2 (centres undefined) | – | – | – | – | –
Nc1nnc(Cc2ccc(Cl)cc2Cl)s1 | – | – | – | – | –
CCCC(=O)OCCNc1cc(Sc2nccn2C)c2nonc2c1[N+](=O)[O-] | – | – | 1.9 | 1.7 | –
COc1ccc(-c2cc(C(=O)Nc3nc4c(C)cccc4s3)c3ccccc3n2)cc1OC | – | – | – | – | –
Cc1cc(C(=O)NCc2cc(C(=O)O)oc2C)c(C)o1 | – | – | – | – | –
Cc1noc(C)c1N=Nc1ccc(Br)cc1C(=O)O | · | – | · | · | –
O=C(Nc1ccc(Cl)cc1)NC1CCCC1Cc1ccco1 (centres undefined) | – | – | – | 2.9 | –
CCOC(=O)N1CCC(N(CCOC)C(=O)Nc2ccc(Cl)c(Cl)c2)CC1 | – | + | – | – | –
SMILES | sdo1 growth | Autophagy mod | HCT116 bCat-KO | PTEN del growth | Dynein transport
Cn1c(SCC(=O)N/N=C/c2ccc([N+](=O)[O-])s2)nnc1-c1ccccc1 | – | – | 1.9 | 1.6 | –
CS(=O)(=O)N(CC(N)=O)Cc1ccc(Cl)cc1 | – | – | – | – | –
COc1ccc2nc(SCC(=O)N3CC(=O)Nc4ccccc43)c(C#N)cc2c1 | – | – | – | – | –
Cc1ccc(CC(=O)NC(C)CCc2ccccc2)cc1 (centres undefined) | – | – | – | – | –
O=S(=O)(CCSc1nc2ccccc2s1)c1nc2ccccc2s1 | – | – | 3.9 | 3.3 | –
Oc1cccc2ccc(/C=C/c3cccs3)nc12 | – | + | – | 3.8 | –
Clc1ccc2c(N/N=C/c3cccc(Br)c3)ccnc2c1 | – | – | 2.2 | 1.7 | –
Cc1ccc(CNCc2cc3c(C(C)(C)C)nn(-c4ccccc4)c3[nH]c2=O)cc1 | – | – | 3.7 | – | –
O=[N+]([O-])c1ccc(-c2nc(-c3cccs3)c(-c3cccs3)[nH]2)cc1 | – | + | – | – | –
O=C(NCCc1ccccc1)c1c(O)c2cccc3c2n(c1=O)CC3 | – | – | – | – | –
CN(CCC#N)C(=O)COC(=O)c1ccc(CNS(=O)(=O)c2ccc(F)c(Cl)c2)cc1 | – | – | – | – | –
O=C1c2ccccc2C(=O)N1OS(=O)(=O)c1ccccc1 | – | – | – | – | –
N#CC1=C(N)N2C(=C(C#N)C1c1ccc(Br)cc1)Nc1ccccc12 (centres undefined) | – | – | 1.9 | 2.2 | –
O=C(CSc1nc(-c2cccs2)cc(C(F)(F)F)n1)Nc1cc(OCC(F)(F)F)cc([N+](=O)[O-])c1 | – | – | 2.1 | – | –
Cn1c(SCC(=O)N/N=C/c2cc([N+](=O)[O-])ccc2O)nnc1-c1ccccc1 | · | · | · | · | –
O=C1C2CC=CCC2C(=O)N1c1cccc(OS(=O)(=O)c2ccc3ccccc3c2)c1 (centres undefined) | – | – | – | – | –
